Measured values taken from ChEMBL document CHEMBL4368937, “Design, synthesis and biological evaluation of low molecular weight CXCR4 ligands” (Bioorg Med Chem, 2019).

How the values were obtained:
[1] = target: T1, C-X-C chemokine receptor type 4 (Homo sapiens, UniProt P61073); assay: Competitive inhibition of TAMRAAc-TZ14011 binding to CXCR4 (unknown origin) expressed in CHO cells at 1 uM in presence of ZnCl2 by NanoBRET assay relative to control; format: cell-based
Outline: (§1)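 Single-point competition in CHO cells stably expressing N-terminally Nluc-tagged CXCR4 (5 x 10^4 cells, seeded 24 h earlier at 37 °C, 5% CO2, medium then replaced with OptiMEM). Cells were incubated with 10 nM TAMRA-Ac-TZ14011 plus 1 µM compound, without or with 10 µM ZnCl2 (10 eq), for 1 h at 25 °C. Furimazine was added and BRET read as acceptor (>610 nm) over donor (460 nm). Inhibition is relative to no compound and to excess Ac-TZ14011; mean ± SEM, n = 3.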

[2] = target: T1, C-X-C chemokine receptor type 4; assay: Competitive inhibition of TAMRAAc-TZ14011 binding to CXCR4 (unknown origin) expressed in CHO cells at 1 uM in absence of ZnCl2 by NanoBRET assay relative to control; format: cell-based; outline: as §1
[3] = target: T1, C-X-C chemokine receptor type 4; assay: Competitive inhibition of [125I]-CXCL12 binding to CXCR4 in human Jurkat cells at 1 uM in absence of ZnCl2 after 2 hrs by gamma counting analysis relative to control; format: cell-based
[4] = target: T1, C-X-C chemokine receptor type 4; assay: Competitive inhibition of [125I]-CXCL12 binding to CXCR4 in human Jurkat cells at 1 uM in presence of ZnCl2 after 2 hrs by gamma counting analysis relative to control; format: cell-based
[5] = target: T1, C-X-C chemokine receptor type 4; assay: Competitive inhibition of TAMRAAc-TZ14011 binding to CXCR4 (unknown origin) expressed in CHO cells in presence of ZnCl2 by NanoBRET assay relative to control; format: cell-based
Outline: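 Cells were incubated with 10 nM TAMRA-Ac-TZ14011 and compound plus ZnCl2 (10 eq). Furimazine was added and BRET ratio taken as >610 nm over 460 nm emission. Inhibition is scaled between no compound and excess Ac-TZ14011.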

[6] = test system: Human immunodeficiency virus 1; assay: Antiviral activity against X4 tropic HIV-1 NL4-3 infected in human MT4 cells assessed as protection against virus-induced cytopathic effect in absence of ZnCl2 after 5 days by MTT assay; format: functional, organism-based; conditions: Human immunodeficiency virus 1, NL4-3, MT4, 120 h
Outline: (§2)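 Protection of MT-4 cells from X4 HIV-1 NL4-3 cytopathicity. Infected cells (MOI 0.001, 2.0 × 10^4 cells/well) received graded compound concentrations, without or with ZnCl2 (10 eq), for 5 days at 37 °C. Viable cells were counted by MTT. EC50 is the concentration giving 50% protection; mean of at least three independent experiments.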

[7] = test system: Human immunodeficiency virus 1; assay: Antiviral activity against X4 tropic HIV-1 NL4-3 infected in human MT4 cells assessed as protection against virus-induced cytopathic effect in presence of ZnCl2 after 5 days by MTT assay; format: functional, organism-based; conditions: Human immunodeficiency virus 1, NL4-3, MT4, 120 h; outline: as §2
[8] = Cytotoxicity against human MT4 cells in absence of ZnCl2; format: cell-based
[9] = Cytotoxicity against human MT4 cells in presence of ZnCl2; format: cell-based
Outline: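 MT-4 viability with compound plus ZnCl2 (10 eq). CC50 is the concentration giving 50% reduction in viable cells; mean of at least three independent experiments.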

[10] = test system: Human immunodeficiency virus 1; assay: Antiviral activity against R5 tropic HIV-1 NL(AD8) infected in human MT4 cells assessed as protection against virus-induced cytopathic effect at 10 uM in presence of ZnCl2 after 5 days by MTT assay; format: functional; conditions: Human immunodeficiency virus 1, NL(AD8), MT4, 120 h
[11] = test system: Human immunodeficiency virus 1; assay: Antiviral activity against R5 tropic HIV-1 NL(AD8) infected in human MT4 cells assessed as protection against virus-induced cytopathic effect at 10 uM in absence of ZnCl2 after 5 days by MTT assay; format: functional; conditions: Human immunodeficiency virus 1, NL(AD8), MT4, 120 h

T1 sequence (P61073 whole entry): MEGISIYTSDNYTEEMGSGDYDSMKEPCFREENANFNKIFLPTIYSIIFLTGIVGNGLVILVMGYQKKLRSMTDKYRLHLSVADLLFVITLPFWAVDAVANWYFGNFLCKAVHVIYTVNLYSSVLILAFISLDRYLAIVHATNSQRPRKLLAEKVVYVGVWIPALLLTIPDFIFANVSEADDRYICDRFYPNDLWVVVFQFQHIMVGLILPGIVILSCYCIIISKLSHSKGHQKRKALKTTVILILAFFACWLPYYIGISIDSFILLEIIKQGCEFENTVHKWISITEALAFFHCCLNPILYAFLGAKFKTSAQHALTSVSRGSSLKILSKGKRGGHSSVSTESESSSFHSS

| SMILES | inhibition [1] | inhibition [2] | inhibition [3] | inhibition [4] | IC50 [5] | EC50 [6] | EC50 [7] | CC50 [8] | CC50 [9] | inhibition at 10 µM [10] | inhibition at 10 µM [11] |
| --- | --- | --- | --- | --- | --- | --- | --- | --- | --- | --- | --- |
| c1ccc(CN(Cc2ccc(CN3CCCNCCNCCCNCC3)cc2)Cc2ccccn2)nc1 | 83.7% | 101% | 110% | 82.5% | 32 nM | 6.5 nM | 2.7 nM | > 10000 nM | > 10000 nM | – | – |
| c1ccc(CN(Cc2ccc3c(CN4CCCNCCNCCCNCC4)cccc3c2)Cc2ccccn2)nc1 | 107% | 81.5% | 81.7% | 77.3% | 1.6 nM | 220 nM | 28 nM | > 10000 nM | > 10000 nM | < 30% | < 30% |
| c1ccc(CN(Cc2ccc3cc(CN4CCCNCCNCCCNCC4)ccc3c2)Cc2ccccn2)nc1 | 89.9% | 80.7% | 98.2% | 99.6% | 10 nM | 470 nM | 240 nM | > 10000 nM | > 10000 nM | < 30% | < 30% |
